Measurements taken from ChEMBL document CHEMBL4028848, “Discovery of N-{4-[5-(4-Fluorophenyl)-3-methyl-2-methylsulfanyl-3H-imidazol-4-yl]-pyridin-2-yl}-acetamide (CBS-3595), a Dual p38α MAPK/PDE-4 Inhibitor with Activity against TNFα-Related Diseases” (J Med Chem, 2017).
pIC50: −log10 of the molar value. Calls of active or inactive are those of the source. The calls are words filed in the database; no cut-off is given here.

Columns and labels:
[1] = biological target: Rho-associated protein kinase 2 (Homo sapiens) (UniProt O75116); experiment: Inhibition of ROCK-2 (unknown origin) at 10 uM
Rho-associated protein kinase 2 (Homo sapiens), sequence (O75116 whole entry, looked up): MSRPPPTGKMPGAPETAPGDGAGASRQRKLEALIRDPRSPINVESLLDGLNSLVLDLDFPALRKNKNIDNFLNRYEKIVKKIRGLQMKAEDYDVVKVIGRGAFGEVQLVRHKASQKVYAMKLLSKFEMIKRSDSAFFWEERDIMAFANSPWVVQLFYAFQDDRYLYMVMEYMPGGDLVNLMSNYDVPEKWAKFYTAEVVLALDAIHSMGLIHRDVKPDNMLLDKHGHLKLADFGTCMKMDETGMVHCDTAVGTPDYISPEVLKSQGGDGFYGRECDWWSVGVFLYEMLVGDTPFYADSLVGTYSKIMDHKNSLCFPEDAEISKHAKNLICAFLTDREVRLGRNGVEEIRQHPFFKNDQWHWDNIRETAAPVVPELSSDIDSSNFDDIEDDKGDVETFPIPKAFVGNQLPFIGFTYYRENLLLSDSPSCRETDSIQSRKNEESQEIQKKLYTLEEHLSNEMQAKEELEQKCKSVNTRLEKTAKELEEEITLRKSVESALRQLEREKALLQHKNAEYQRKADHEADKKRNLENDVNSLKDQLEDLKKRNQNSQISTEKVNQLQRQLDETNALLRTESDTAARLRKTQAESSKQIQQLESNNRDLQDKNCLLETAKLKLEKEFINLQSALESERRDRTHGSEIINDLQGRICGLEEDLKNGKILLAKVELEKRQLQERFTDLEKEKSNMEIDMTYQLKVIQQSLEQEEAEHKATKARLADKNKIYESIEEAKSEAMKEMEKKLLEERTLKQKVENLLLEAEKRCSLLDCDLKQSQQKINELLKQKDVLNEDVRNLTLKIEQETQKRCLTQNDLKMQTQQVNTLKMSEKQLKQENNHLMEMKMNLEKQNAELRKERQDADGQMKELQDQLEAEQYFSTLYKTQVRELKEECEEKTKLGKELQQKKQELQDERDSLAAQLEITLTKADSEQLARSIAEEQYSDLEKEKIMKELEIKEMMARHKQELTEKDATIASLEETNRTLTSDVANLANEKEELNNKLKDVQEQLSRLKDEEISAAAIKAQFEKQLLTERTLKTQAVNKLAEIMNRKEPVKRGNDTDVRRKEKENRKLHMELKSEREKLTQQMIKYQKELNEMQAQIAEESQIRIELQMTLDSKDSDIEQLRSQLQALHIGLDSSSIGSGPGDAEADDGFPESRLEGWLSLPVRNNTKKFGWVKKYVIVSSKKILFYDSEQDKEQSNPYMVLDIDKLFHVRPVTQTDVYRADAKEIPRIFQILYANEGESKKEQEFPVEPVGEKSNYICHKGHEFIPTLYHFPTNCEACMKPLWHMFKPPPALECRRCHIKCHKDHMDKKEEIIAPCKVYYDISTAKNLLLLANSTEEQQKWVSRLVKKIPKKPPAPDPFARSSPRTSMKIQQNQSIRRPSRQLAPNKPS

Liver [2] = experiment: Drug level in rat liver microsomes treated with CBS-3595 at 10 to 100 uM; assay type: ADME, microsome
In short: (§1)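 Test compound incubated at 10, 30 and 100 μM with liver microsomes from rat, Cynomolgus monkey or human, and metabolites monitored.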

Liver [3] = experiment: Drug metabolism in rat liver microsomes assessed as 4-(4-(4-fluorophenyl)-1-methyl-2-(methylsulfinyl)-1H-imidazol-5-yl)pyridin-2-amine formation at 10 to 100 uM; assay type: ADME, microsome; in short: as §1
[4] = Drug metabolism in human primary hepatocytes assessed as CBS-3846 formation at 10 to 100 uM; assay type: ADME, cell-based, Hepatocyte
[5] = Tmax in female Sprague-Dawley rat at 30 mg/kg, po by LC-MS/MS analysis; assay type: ADME, organism-based; conditions: in vivo
Rattus norvegicus [6] = experiment: Toxicity in single po dosed rat assessed as effect on respiratory rate at 30 mg/kg, po administered as single dose; assay type: organism-based; conditions: in vivo
Serum = experiment: Drug uptake in male Lewis rat serum at 10 mg/kg, po by LC-MS/MS analysis; assay type: ADME, organism-based; conditions: in vivo
In short: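 Male Lewis rats were dosed orally at 10 mg/kg 1 h before an i.v. LPS challenge of 0.1 mg/kg. Serum drug concentration was measured 1.5 h after LPS.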

[7] = AUC (0 to infinity) in male Sprague-Dawley rat at 30 mg/kg, po by LC-MS/MS analysis; assay type: ADME, organism-based; set-up: dose 30 mg/kg, time infinity, route oral; conditions: in vivo
In short: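 Rats of each sex received a single oral dose of 30 mg/kg. Plasma concentration–time profiles of parent were determined separately for females and males.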

Escherichia coli = experiment: Genotoxicity in Escherichia coli in presence of S9 fraction by Ames test; assay type: toxicity
In short: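 Bacterial reverse mutation (Ames) test in S. typhimurium and E. coli strains, run with and without S9 mix.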

[8] = AUC (0 to t) in Beagle dog at 40 mg/kg, po by LC-MS/MS analysis; assay type: ADME, organism-based, Canis lupus familiaris; conditions: in vivo
In short: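 Toxicokinetics from a maximum-tolerated-dose study in four Beagle dogs given 40 mg/kg orally. Plasma levels of both parent and its predominant metabolite were monitored.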

[9] = Half life in female Sprague-Dawley rat at 30 mg/kg, po by LC-MS/MS analysis; assay type: ADME, organism-based; conditions: in vivo
Rattus norvegicus [10] = experiment: Toxicity in rat assessed as soft feces at 30 to 300 mg/kg, po administered as single dose; assay type: organism-based; conditions: in vivo
Rattus norvegicus [11] = experiment: Toxicity in Sprague-Dawley rat assessed as mortality at 2000 mg/kg, po administered via gavage after 14 days; assay type: organism-based; conditions: in vivo, 336 h
Homo sapiens [12] = species on record: Homo sapiens; experiment: Inhibition of p70S6K (unknown origin) at 10 uM relative to control
[13] = Half life in cynomolgus monkey at 20 mg/kg, po measured on day 1 and 27 post dose by LC-MS/MS analysis; assay type: ADME, organism-based, Macaca fascicularis; conditions: in vivo
In short: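 Cynomolgus monkeys were dosed orally at 6, 12 and 20 mg/kg daily in a 4-week toxicity study. Blood was sampled from 0.5 to 24 h post dose on days 1 and 27. Individual profiles of parent and metabolite gave Tmax, Cmax, T1/2 and AUC0–24.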

Liver [14] = experiment: Drug metabolism in human liver microsomes assessed as 4-(4-(4-fluorophenyl)-1-methyl-2-(methylsulfonyl)-1H-imidazol-5-yl)pyridin-2-amine formation at 10 to 100 uM; assay type: ADME, microsome; in short: as §1
Liver [15] = experiment: Drug metabolism in human liver microsomes assessed as 4-(4-(4-fluorophenyl)-1-methyl-2-(methylsulfinyl)-1H-imidazol-5-yl)pyridin-2-amine formation at 10 to 100 uM; assay type: ADME, microsome; in short: as §1
[16] = Cmax in female Sprague-Dawley rat at 30 mg/kg, po by LC-MS/MS analysis; assay type: ADME, organism-based; set-up: dose 30 mg/kg, route oral; conditions: in vivo
Homo sapiens [17] = experiment: In vivo inhibition of p38 MAPKalpha in human whole blood assessed as decrease in LPS-stimulated TNFalpha level at 10 to 30 mg treated for 36 hrs followed by LPS stimulation; assay type: functional, organism-based
In short: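 Ex vivo read-out in healthy volunteers after a single oral dose (10, 20 or 30 mg; placebo-controlled, single-blind, randomized). Blood drawn pre-dose and at 1, 2, 4, 9, 24 and 36 h post-dose was stimulated with LPS. TNFα release is expressed relative to the LPS-stimulated pre-dose sample of the same subject.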

Lymphocyte = experiment: Clastogenicity in human lymphocytes in presence of S9 fraction by microneucleus test; assay type: toxicity, cell-based
In short: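 Cytogenetic clastogenicity assay in cultured human lymphocytes, run with and without S9 mix.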

[18] = Tmax in mongrel dog at 30 mg/kg, po by LC-MS/MS analysis; assay type: ADME, organism-based, Canis lupus familiaris; conditions: in vivo
[19] = Drug metabolism in human primary hepatocytes assessed as CBS-3728 formation at 10 to 100 uM; assay type: ADME, cell-based, Hepatocyte
[20] = Half life in mongrel dog at 30 mg/kg, po by LC-MS/MS analysis; assay type: ADME, organism-based, Canis lupus familiaris; conditions: in vivo
In short: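 Oral single-dose PK; plasma concentrations of parent and metabolite measured. Dogs: blood sampled 0.25 to 24 h after dosing. Humans: healthy subjects, placebo-controlled single-blind randomized consecutive dosing, plasma sampled predose and 0.25–36 h post dose. 10 mg also given fasting and fed in crossover. Parameters derived from individual concentration–time profiles.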

Rattus norvegicus [21] = experiment: Antiarthritic activity in Lewis rat assessed as collagen oligomeric matrix protein level in serum at 50 mg/kg, po qd administered for 10 days (Rbv = 0.17 +/- 0.02 U/l); assay type: functional
In short: (§2)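 Collagen-induced arthritis in male Lewis rats (5–6 per group). Groups received vehicle, dexamethasone 1 mg/kg, test item 50 mg/kg once daily, or 25 mg/kg twice daily for 10 days. Body weight, arthritic score and paw volume were monitored, and serum COMP was measured at the end.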

Rattus norvegicus [22] = experiment: Toxicity in Sprague-Dawley rat assessed as dyspnea at 2000 mg/kg, po administered via gavage measured on day 1 and 2; assay type: organism-based; conditions: in vivo
Rattus norvegicus [23] = experiment: Antiarthritic activity in Lewis rat assessed as decrease in collagen-induced arthritic score at 50 mg/kg, po qd administered for 10 days; assay type: functional, organism-based; in short: as §2
[24] = AUC (infinity) in human at 20 mg, po administered as single dose; assay type: ADME, organism-based; set-up: dose 20 mg, time infinity, route oral; conditions: in vivo
In short: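 Placebo-controlled, single-blind, randomized, consecutive-dosing study in healthy subjects given single oral doses, with 10 mg also given fasting and fed in a crossover. Plasma parent and active metabolite were measured predose and from 0.25 to 36 h post dose. PK parameters were derived from individual concentration–time profiles and reported as means.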

Cynomolgus monkey = experiment: In vivo inhibition of P38 MAPKalpha in po dosed cynomolgus monkey assessed as decrease in TNFalpha level in LPS-stimulated whole blood pretreated for 4 weeks followed by ex vivo LPS addition measured on day 27; assay type: functional, organism-based; conditions: Macaca fascicularis
Rattus norvegicus [25] = experiment: Toxicity in Sprague-Dawley rat assessed as premature death at 15 to 150 mg/kg, po administered via gavage for 28 days followed by 2 weeks off without dosing; assay type: organism-based; conditions: in vivo
In short: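 Sprague–Dawley rats, 10–16 per group, 144 in total. Daily dosing for 28 days with vehicle or 15, 50 or 150 mg/kg; the top dose came from a range-finding study. Six males and six females from the control and high-dose groups were followed through a further 2-week treatment-free period. Clinical signs and histopathology recorded.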

[26] = biological target: Voltage-gated inwardly rectifying potassium channel KCNH2 (Homo sapiens, UniProt Q12809); experiment: Inhibition of human ERG expressed in HEK293 cells by patch clamp method; assay type: cell-based
Voltage-gated inwardly rectifying potassium channel KCNH2, sequence (Q12809 whole entry): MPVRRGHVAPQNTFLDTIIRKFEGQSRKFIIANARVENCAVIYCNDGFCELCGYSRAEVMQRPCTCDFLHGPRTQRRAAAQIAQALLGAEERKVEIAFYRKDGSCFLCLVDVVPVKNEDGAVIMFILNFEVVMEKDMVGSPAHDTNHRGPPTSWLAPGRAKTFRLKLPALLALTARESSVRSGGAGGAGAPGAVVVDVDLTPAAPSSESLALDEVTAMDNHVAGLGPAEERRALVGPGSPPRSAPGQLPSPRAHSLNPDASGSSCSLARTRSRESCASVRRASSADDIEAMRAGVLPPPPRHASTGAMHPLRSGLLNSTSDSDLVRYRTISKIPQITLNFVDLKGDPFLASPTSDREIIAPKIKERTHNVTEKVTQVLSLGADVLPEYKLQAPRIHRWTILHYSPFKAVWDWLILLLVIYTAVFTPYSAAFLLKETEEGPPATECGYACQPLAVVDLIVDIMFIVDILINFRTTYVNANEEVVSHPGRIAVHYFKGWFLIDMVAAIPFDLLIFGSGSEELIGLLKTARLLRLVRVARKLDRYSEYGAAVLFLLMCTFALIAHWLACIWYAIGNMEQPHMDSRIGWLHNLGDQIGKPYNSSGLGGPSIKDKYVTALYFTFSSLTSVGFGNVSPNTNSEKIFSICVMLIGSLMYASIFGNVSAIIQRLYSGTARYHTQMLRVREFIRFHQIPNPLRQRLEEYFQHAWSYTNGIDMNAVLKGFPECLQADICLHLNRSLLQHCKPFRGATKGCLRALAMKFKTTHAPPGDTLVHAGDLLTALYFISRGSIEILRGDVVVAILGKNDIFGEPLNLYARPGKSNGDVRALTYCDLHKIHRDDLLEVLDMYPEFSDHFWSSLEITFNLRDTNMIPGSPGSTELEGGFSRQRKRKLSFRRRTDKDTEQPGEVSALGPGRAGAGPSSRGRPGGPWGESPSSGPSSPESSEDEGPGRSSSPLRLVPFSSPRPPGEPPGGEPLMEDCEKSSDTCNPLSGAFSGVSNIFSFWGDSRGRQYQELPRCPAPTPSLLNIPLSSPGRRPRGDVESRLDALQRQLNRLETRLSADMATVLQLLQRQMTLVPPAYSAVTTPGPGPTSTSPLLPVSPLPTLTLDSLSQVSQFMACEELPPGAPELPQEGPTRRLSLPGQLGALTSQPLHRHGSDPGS

[27] = biological target: Ephrin type-B receptor 2 (Homo sapiens) (UniProt P29323); experiment: Inhibition of EphB2 (unknown origin) at 10 uM relative to control
Ephrin type-B receptor 2 (Homo sapiens), sequence (P29323 whole entry): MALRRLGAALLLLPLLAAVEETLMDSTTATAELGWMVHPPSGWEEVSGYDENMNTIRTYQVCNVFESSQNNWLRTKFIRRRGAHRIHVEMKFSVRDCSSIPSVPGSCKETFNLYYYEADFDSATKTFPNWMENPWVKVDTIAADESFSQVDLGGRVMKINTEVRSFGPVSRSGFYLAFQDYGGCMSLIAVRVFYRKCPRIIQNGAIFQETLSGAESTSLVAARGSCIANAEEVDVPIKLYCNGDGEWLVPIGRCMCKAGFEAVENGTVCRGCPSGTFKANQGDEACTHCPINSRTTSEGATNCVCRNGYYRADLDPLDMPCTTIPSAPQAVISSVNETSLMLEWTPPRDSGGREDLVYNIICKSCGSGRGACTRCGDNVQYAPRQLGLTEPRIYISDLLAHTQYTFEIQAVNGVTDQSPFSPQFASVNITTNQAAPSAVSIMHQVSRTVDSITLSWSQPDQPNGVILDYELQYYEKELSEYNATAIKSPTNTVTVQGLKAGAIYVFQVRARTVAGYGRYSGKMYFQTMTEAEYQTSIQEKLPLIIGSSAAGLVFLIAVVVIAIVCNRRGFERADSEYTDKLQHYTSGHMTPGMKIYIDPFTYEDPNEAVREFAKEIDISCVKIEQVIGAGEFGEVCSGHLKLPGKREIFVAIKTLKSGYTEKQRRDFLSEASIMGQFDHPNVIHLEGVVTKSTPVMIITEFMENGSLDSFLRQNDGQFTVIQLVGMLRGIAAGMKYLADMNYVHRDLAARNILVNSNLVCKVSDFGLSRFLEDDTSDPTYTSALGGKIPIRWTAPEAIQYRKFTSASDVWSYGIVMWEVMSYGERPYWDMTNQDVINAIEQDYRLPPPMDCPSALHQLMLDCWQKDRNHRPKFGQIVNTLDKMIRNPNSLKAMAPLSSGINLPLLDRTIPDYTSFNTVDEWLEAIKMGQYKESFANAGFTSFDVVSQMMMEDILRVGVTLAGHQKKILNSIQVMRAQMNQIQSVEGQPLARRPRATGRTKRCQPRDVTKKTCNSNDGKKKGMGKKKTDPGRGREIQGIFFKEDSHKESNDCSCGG

Cn1c([S+](C)[O-])nc(-c2ccc(F)cc2)c1-c1ccnc(N)c1 (stereo unspecified)
inhibition [1]: inactive
Drug metabolism (Liver [2]): Metabolite_Detected

CC(=O)Nc1cc(-c2c(-c3ccc(F)cc3)nc([S+](C)[O-])n2C)ccn1 (stereo unspecified)
Drug metabolism (Liver [3]): Metabolite_Detected
Drug metabolism [4]: Metabolite_Detected
Tmax [5]: 2 h
Activity (Rattus norvegicus [6]): Non-Toxic
Drug uptake (Serum): 689 ng/mL
AUC(0-inf) [7]: 29.8 µM·h
Activity (Escherichia coli): Non-Toxic
AUC(0-t) [8]: 93.4 µM·h
half-life [9]: 2.2 h
Activity (Rattus norvegicus [10]): Toxic
Activity (Rattus norvegicus [11]): Non-Toxic
inhibition (Homo sapiens [12]): 32%
half-life [13]: 4.8 h
Drug metabolism (Liver [14]): Metabolite_Detected
Drug metabolism (Liver [15]): Metabolite_Detected
Cmax [16]: 4.8 µM
inhibition (Homo sapiens [17]): Active
Activity (Lymphocyte): Non-Toxic
Tmax [18]: 2 h
Drug metabolism [19]: Metabolite_Detected
half-life [20]: 3.85 h
Activity (Rattus norvegicus [21]): 0.08 U/L
Activity (Rattus norvegicus [22]): Toxic
Activity (Rattus norvegicus [23]): Active
AUC(0-inf) [24]: 2.24 µM·h
inhibition (Cynomolgus monkey): Dose-dependent effect
Activity (Rattus norvegicus [25]): Non-Toxic
pIC50 [26]: 3.67
inhibition [27]: 60%
